Source: ChEMBL document CHEMBL1811902, “Thermodynamic and biological evaluation of a thrombin binding aptamer modified with several unlocked nucleic acid (UNA) monomers and a 2'-C-piperazino-UNA monomer” (Bioorg Med Chem, 2011)
pKd: −log10 of the molar value.

Columns and labels:
[1] = Thermodynamic stability in pH 7.0 buffer containing 100 mM Kcl, 10 mM sodium cacodylate; type: physicochemical
Summary of the method: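 UV melting at 295 nm over 5–95 °C at 0.2 °C/min. Samples annealed 5 min at 80 °C, then slowly cooled. Nine strand concentrations spanning 10^-5–10^-6 M, set from absorbance above 80 °C. Heating and cooling profiles recorded. Thermodynamic parameters from non-linear fitting of melting curves with a unimolecular transition model.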

Plasma [2] = test: Anticoagulant activity in human plasma assessed as time required for clot formation at 0.33 mM at 37 degC; type: functional
Summary of the method: (§1)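 Pooled citrate plasma from four healthy donors. Thrombin reagent pre-incubated with aptamer at 0.33 mM for 5 min, then mixed with an equal volume of plasma. Clotting time (thrombin time, seconds) read at 37 °C on an automated coagulation analyser. Antithrombin effect taken as the extra clotting time over a water-added reference.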

Prothrombin = Prothrombin (Homo sapiens, UniProt P00734); test: Binding affinity to thrombin at 37 degC by isothermal titration calorimetry
Summary of the method: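 ITC at 37 °C. One 0.2 µL pre-injection, discarded, then 19 × 2 µL injections. Heat of dilution from aptamer-into-buffer injections subtracted.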

Plasma [3] = test: Anticoagulant activity in human plasma assessed as time required for clot formation in presence of compound minus time required for clot formation in absence of compound at 0.33 mM at 37 degC; type: functional; summary of the method: as §1

| SMILES | Tm [1] [°C] | pKd (Prothrombin) | Time (Plasma [2]) [s] | Time (Plasma [3]) [s] |
| --- | --- | --- | --- | --- |
| Cc1cn([C@H]2C[C@H](OP(N)(=O)OC[C@H]3O[C@@H](n4cnc5c(=O)[nH]c(N)nc54)C[C@@H]3OP(N)(=O)OC[C@H]3O[C@@H](n4cnc5c(=O)[nH]c(N)nc54)C[C@@H]3O)[C@@H](COP(N)(=O)OC[C@@H](COP(N)(=O)O[C@H]3C[C@H](n4cnc5c(=O)[nH]c(N)nc54)O[C@@H]3COP(N)(=O)O[C@H]3C[C@H](n4cnc5c(=O)[nH]c(N)nc54)O[C@@H]3COP(N)(=O)O[C@H]3C[C@H](n4cc(C)c(=O)[nH]c4=O)O[C@@H]3COP(N)(=O)O[C@H]3C[C@H](n4cnc5c(=O)[nH]c(N)nc54)O[C@@H]3COP(N)(=O)O[C@H]3C[C@H](n4c(C)cc(=O)[nH]c4=O)O[C@@H]3COP(N)(=O)O[C@H]3C[C@H](n4cnc5c(=O)[nH]c(N)nc54)O[C@@H]3COP(N)(=O)O[C@@H]3C[C@@H](COP(N)(=O)O[C@H]4C[C@H](n5cc(C)c(=O)[nH]c5=O)O[C@@H]4COP(N)(=O)O[C@H]4C[C@H](n5cc(C)c(=O)[nH]c5=O)O[C@@H]4COP(N)(=O)O[C@H]4C[C@H](n5cnc6c(=O)[nH]c(N)nc65)O[C@@H]4COP(N)(=O)O[C@H]4C[C@H](n5cnc6c(=O)[nH]c(N)nc65)O[C@@H]4COC(=O)CCCC[C@@H]4SC[C@@H]5NC(=O)N[C@@H]54)O[C@H]3n3cnc4c(=O)[nH]c(N)nc43)O[C@H](CN3CCNCC3)n3ccc(=O)[nH]c3=O)O2)c(=O)[nH]c1=O (stereo not given in full) | 44.8 | 6.00 | 22.5 | 3.5 |
| Cc1cn([C@H]2C[C@H](OP(N)(=O)OC[C@H]3O[C@@H](n4cnc5c(=O)[nH]c(N)nc54)C[C@@H]3OP(N)(=O)OC[C@H]3O[C@@H](n4cnc5c(=O)[nH]c(N)nc54)C[C@@H]3O)[C@@H](COP(N)(=O)O[C@H]3C[C@H](n4cc(C)c(=O)[nH]c4=O)O[C@@H]3COP(N)(=O)O[C@H]3C[C@H](n4cnc5c(=O)[nH]c(N)nc54)O[C@@H]3COP(N)(=O)O[C@H]3C[C@H](n4cnc5c(=O)[nH]c(N)nc54)O[C@@H]3COP(N)(=O)OC[C@@H](COP(N)(=O)OC[C@@H](COP(N)(=O)OC[C@@H](COP(N)(=O)O[C@H]3C[C@H](n4cnc5c(=O)[nH]c(N)nc54)O[C@@H]3COP(N)(=O)O[C@@H]3C[C@@H](COP(N)(=O)O[C@H]4C[C@H](n5cc(C)c(=O)[nH]c5=O)O[C@@H]4COP(N)(=O)O[C@H]4C[C@H](n5c(C)cc(=O)[nH]c5=O)O[C@@H]4COP(N)(=O)O[C@H]4C[C@H](n5cnc6c(=O)[nH]c(N)nc65)O[C@@H]4COP(N)(=O)O[C@H]4C[C@H](n5cnc6c(=O)[nH]c(N)nc65)O[C@@H]4COC(=O)CCCC[C@@H]4SC[C@@H]5NC(=O)N[C@@H]54)O[C@H]3n3cnc4c(=O)[nH]c(N)nc43)O[C@H](CO)n3ccc(=O)[nH]c3=O)O[C@H](CO)n3cnc4c(=O)[nH]c(N)nc43)O[C@H](CO)n3ccc(=O)[nH]c3=O)O2)c(=O)[nH]c1=O (stereo not given in full) | 27 | 5.82 | 20.5 | 1.5 |
| Cc1cn([C@H]2C[C@H](OP(N)(=O)OC[C@@H]3C[C@@H](OP(N)(=O)OC[C@H]4O[C@@H](n5cnc6c(=O)[nH]c(N)nc65)C[C@@H]4OP(N)(=O)OC[C@H](COP(N)(=O)OC[C@H]4O[C@@H](n5cnc6c(=O)[nH]c(N)nc65)C[C@@H]4OP(N)(=O)OC[C@H]4O[C@@H](n5cc(C)c(=O)[nH]c5=O)C[C@@H]4OP(N)(=O)OC[C@H]4O[C@@H](n5cnc6c(=O)[nH]c(N)nc65)C[C@@H]4OP(N)(=O)OC[C@H]4O[C@@H](n5cnc6c(=O)[nH]c(N)nc65)C[C@@H]4OP(N)(=O)OC[C@H]4O[C@@H](n5cc(C)c(=O)[nH]c5=O)C[C@@H]4OP(N)(=O)OC[C@H]4O[C@@H](n5cc(C)c(=O)[nH]c5=O)C[C@@H]4OP(N)(=O)OC[C@H]4O[C@@H](n5cnc6c(=O)[nH]c(N)nc65)C[C@@H]4OP(N)(=O)OC[C@H]4O[C@@H](n5cnc6c(=O)[nH]c(N)nc65)C[C@@H]4O)O[C@H](CO)n4ccc(=O)[nH]c4=O)[C@H](n4cnc5c(=O)[nH]c(N)nc54)O3)[C@@H](COP(N)(=O)OC[C@@H](COP(N)(=O)O[C@H]3C[C@H](n4cnc5c(=O)[nH]c(N)nc54)O[C@@H]3COP(N)(=O)O[C@H]3C[C@H](n4cnc5c(=O)[nH]c(N)nc54)O[C@@H]3COC(=O)CCCC[C@@H]3SC[C@@H]4NC(=O)N[C@@H]43)O[C@H](CO)n3ccc(=O)[nH]c3=O)O2)c(=O)[nH]c1=O (stereo not given in full) | 50.1 | 5.89 | 31.2 | 12.2 |

Now from value to molecule, other results behind:

| Tm [1] [°C] | pKd (Prothrombin) | SMILES | Time (Plasma [2]) [s] | Time (Plasma [3]) [s] |
| --- | --- | --- | --- | --- |
| 42.2 | 7.32 | Cc1cn([C@H]2C[C@H](OP(N)(=O)OC[C@@H]3C[C@@H](OP(N)(=O)OC[C@H]4O[C@@H](n5cnc6c(=O)[nH]c(N)nc65)C[C@@H]4OP(N)(=O)OC[C@H]4O[C@@H](n5cc(C)c(=O)[nH]c5=O)C[C@@H]4OP(N)(=O)OC[C@H]4O[C@@H](n5cnc6c(=O)[nH]c(N)nc65)C[C@@H]4OP(N)(=O)OC[C@H]4O[C@@H](n5cc(C)c(=O)[nH]c5=O)C[C@@H]4OP(N)(=O)OC[C@H]4O[C@@H](n5cnc6c(=O)[nH]c(N)nc65)C[C@@H]4OP(N)(=O)OC[C@H]4O[C@@H](n5cnc6c(=O)[nH]c(N)nc65)C[C@@H]4OP(N)(=O)OC[C@H]4O[C@@H](n5cc(C)c(=O)[nH]c5=O)C[C@@H]4OP(N)(=O)OC[C@H]4O[C@@H](n5cc(C)c(=O)[nH]c5=O)C[C@@H]4OP(N)(=O)OC[C@H]4O[C@@H](n5cnc6c(=O)[nH]c(N)nc65)C[C@@H]4OP(N)(=O)OC[C@H]4O[C@@H](n5cnc6c(=O)[nH]c(N)nc65)C[C@@H]4O)[C@H](n4cnc5c(=O)[nH]c(N)nc54)O3)[C@@H](COP(N)(=O)O[C@H]3C[C@H](n4cc(C)c(=O)[nH]c4=O)O[C@@H]3COP(N)(=O)O[C@H]3C[C@H](n4cnc5c(=O)[nH]c(N)nc54)O[C@@H]3COP(N)(=O)O[C@H]3C[C@H](n4cnc5c(=O)[nH]c(N)nc54)O[C@@H]3COC(=O)CCCC[C@@H]3SC[C@@H]4NC(=O)N[C@@H]43)O2)c(=O)[nH]c1=O (stereo not given in full) [THROMBIN BINDING APTAMER] | 32.6 | 13.6 |
| 45.4 | 5.80 | Cc1cn([C@H]2C[C@H](OP(N)(=O)OC[C@@H]3C[C@@H](OP(N)(=O)OC[C@H]4O[C@@H](n5cnc6c(=O)[nH]c(N)nc65)C[C@@H]4OP(N)(=O)OC[C@H]4O[C@@H](n5cc(C)c(=O)[nH]c5=O)C[C@@H]4OP(N)(=O)OC[C@H]4O[C@@H](n5cnc6c(=O)[nH]c(N)nc65)C[C@@H]4OP(N)(=O)OC[C@H]4O[C@@H](n5cc(C)c(=O)[nH]c5=O)C[C@@H]4OP(N)(=O)OC[C@H]4O[C@@H](n5cnc6c(=O)[nH]c(N)nc65)C[C@@H]4OP(N)(=O)OC[C@H]4O[C@@H](n5cnc6c(=O)[nH]c(N)nc65)C[C@@H]4OP(N)(=O)OC[C@H]4O[C@@H](n5cc(C)c(=O)[nH]c5=O)C[C@@H]4OP(N)(=O)OC[C@H]4O[C@@H](n5cc(C)c(=O)[nH]c5=O)C[C@@H]4OP(N)(=O)OC[C@H]4O[C@@H](n5cnc6c(=O)[nH]c(N)nc65)C[C@@H]4OP(N)(=O)OC[C@H]4O[C@@H](n5cnc6c(=O)[nH]c(N)nc65)C[C@@H]4O)[C@H](n4cnc5c(=O)[nH]c(N)nc54)O3)[C@@H](COP(N)(=O)OC[C@@H](COP(N)(=O)O[C@H]3C[C@H](n4cnc5c(=O)[nH]c(N)nc54)O[C@@H]3COP(N)(=O)O[C@H]3C[C@H](n4cnc5c(=O)[nH]c(N)nc54)O[C@@H]3COC(=O)CCCC[C@@H]3SC[C@@H]4NC(=O)N[C@@H]43)O[C@H](CN3CCNCC3)n3ccc(=O)[nH]c3=O)O2)c(=O)[nH]c1=O (stereo not given in full) | 21.3 | 2.3 |
